Key:
Type in all cases: functional
T47D = assay: Growth inhibition of human T47D cells at 10 uM after 48 hrs by coulter counter analysis; conditions: read-out: GI
Summary of the method: (§1)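 Single-dose screen in the NCI 60 cell line panel. Cells grown in RPMI 1640 with 10% FBS. Compounds dissolved in DMSO and diluted in phosphate buffered saline, final DMSO under 1%. Duplicate wells seeded from culture at 6 × 10⁴ cells/ml. Incubated 48 h at 37 °C, humidified, 5% CO2. Cells diluted tenfold in saline and Coulter-counted. Percent growth inhibition computed against PBS/DMSO controls.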

NCI-H522 = assay: Growth inhibition of human NCI-H522 cells at 10 uM after 48 hrs by coulter counter analysis; conditions: NCI-H522, 48 h, read-out: GI
Summary of the method: (§2)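 Single-dose NCI 60-line panel screen of test compounds. Cells grown in RPMI 1640 with 10% FBS. Compounds dissolved in DMSO, then diluted in phosphate buffer saline (final DMSO below 1%). Wells run in duplicate at 6 × 10⁴ cells/ml. Controls held PBS and DMSO at matching dilutions. Incubation 48 h at 37 °C under humidified 5% CO2. Cells diluted tenfold in saline and counted by Coulter counter. Percent growth inhibition taken from mean-graph of treated-cell growth.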

LOX IMVI = assay: Growth inhibition of human LOXIMVI cells at 10 uM after 48 hrs by coulter counter analysis; conditions: read-out: GI; summary of the method: as §2
NCI-H322M = assay: Growth inhibition of human NCI-H322M cells at 10 uM after 48 hrs by coulter counter analysis; conditions: read-out: GI; summary of the method: as §2
UACC-62 = assay: Growth inhibition of human UACC62 cells at 10 uM after 48 hrs by coulter counter analysis; conditions: UACC-62, 48 h, read-out: GI; summary of the method: as §1
CCRF-CEM = assay: Growth inhibition of human CCRF-CEM cells at 10 uM after 48 hrs by coulter counter analysis; conditions: read-out: GI; summary of the method: as §2
SK-MEL-5 = assay: Growth inhibition of human SK-MEL-5 cells at 10 uM after 48 hrs by coulter counter analysis; conditions: SK-MEL-5, 48 h, read-out: GI; summary of the method: as §2
SNB-75 = assay: Growth inhibition of human SNB75 cells at 10 uM after 48 hrs by coulter counter analysis; conditions: SNB-75, 48 h, read-out: GI; summary of the method: as §1
SNB-19 = assay: Growth inhibition of human SNB19 cells at 10 uM after 48 hrs by coulter counter analysis; conditions: SNB-19, 48 h, read-out: GI; summary of the method: as §2
[1] = Growth inhibition of human Hs 578T cells at 10 uM after 48 hrs by coulter counter analysis; conditions: read-out: GI; summary of the method: as §2
A549 = assay: Growth inhibition of human A549/ATCC cells at 10 uM after 48 hrs by coulter counter analysis; conditions: A549, 48 h, read-out: GI; summary of the method: as §2
K562 = assay: Growth inhibition of human K562 cells at 10 uM after 48 hrs by coulter counter analysis; conditions: K562, 48 h, read-out: GI; summary of the method: as §2
SK-MEL-2 = assay: Growth inhibition of human SK-MEL-2 cells at 10 uM after 48 hrs by coulter counter analysis; conditions: SK-MEL-2, 48 h, read-out: GI; summary of the method: as §2
HT-29 = assay: Growth inhibition of human HT-29 cells at 10 uM after 48 hrs by coulter counter analysis; conditions: HT-29, 48 h, read-out: GI; summary of the method: as §2
[2] = Growth inhibition of human NCI-ADR-RES cells at 10 uM after 48 hrs by coulter counter analysis; conditions: read-out: GI; summary of the method: as §2
M14 = assay: Growth inhibition of human M14 cells at 10 uM after 48 hrs by coulter counter analysis; conditions: M14, 48 h, read-out: GI; summary of the method: as §2
SF-268 = assay: Growth inhibition of human SF268 cells at 10 uM after 48 hrs by coulter counter analysis; conditions: SF-268, 48 h, read-out: GI; summary of the method: as §2
HOP-62 = assay: Growth inhibition of human HOP62 cells at 10 uM after 48 hrs by coulter counter analysis; conditions: HOP-62, 48 h, read-out: GI; summary of the method: as §2
A498 = assay: Growth inhibition of human A498 cells at 10 uM after 48 hrs by coulter counter analysis; conditions: A498, 48 h, read-out: GI; summary of the method: as §2
SF-295 = assay: Growth inhibition of human SF295 cells at 10 uM after 48 hrs by coulter counter analysis; conditions: SF-295, 48 h, read-out: GI; summary of the method: as §2
IGROV-1 = assay: Growth inhibition of human IGROV1 cells at 10 uM after 48 hrs by coulter counter analysis; conditions: IGROV-1, 48 h, read-out: GI; summary of the method: as §2
NCI-H23 = assay: Growth inhibition of human NCI-H23 cells at 10 uM after 48 hrs by coulter counter analysis; conditions: NCI-H23, 48 h, read-out: GI; summary of the method: as §2
786-0 = assay: Growth inhibition of human 786-0 cells at 10 uM after 48 hrs by coulter counter analysis; conditions: 786-0, 48 h, read-out: GI; summary of the method: as §2
OVCAR-3 = assay: Growth inhibition of human OVCAR3 cells at 10 uM after 48 hrs by coulter counter analysis; conditions: OVCAR-3, 48 h, read-out: GI; summary of the method: as §2
HOP-92 = assay: Growth inhibition of human HOP92 cells at 10 uM after 48 hrs by coulter counter analysis; conditions: HOP-92, 48 h, read-out: GI; summary of the method: as §2
MOLT-4 = assay: Growth inhibition of human MOLT4 cells at 10 uM after 48 hrs by coulter counter analysis; conditions: MOLT-4, 48 h, read-out: GI; summary of the method: as §2
ACHN = assay: Growth inhibition of human ACHN cells at 10 uM after 48 hrs by coulter counter analysis; conditions: read-out: GI; summary of the method: as §2
HCC 2998 = assay: Growth inhibition of human HCC2998 cells at 10 uM after 48 hrs by coulter counter analysis; conditions: HCC 2998, 48 h, read-out: GI; summary of the method: as §2
Malme-3M = assay: Growth inhibition of human MALME-3M cells at 10 uM after 48 hrs by coulter counter analysis; conditions: read-out: GI; summary of the method: as §2
MDA-MB-435 = assay: Growth inhibition of human MDA-MB-435 cells at 10 uM after 48 hrs by coulter counter analysis; conditions: MDA-MB-435, 48 h, read-out: GI; summary of the method: as §2
SW-620 = assay: Growth inhibition of human SW620 cells at 10 uM after 48 hrs by coulter counter analysis; conditions: SW-620, 48 h, read-out: GI; summary of the method: as §1
EKVX = assay: Growth inhibition of human EKVX cells at 10 uM after 48 hrs by coulter counter analysis; conditions: read-out: GI; summary of the method: as §2
OVCAR-8 = assay: Growth inhibition of human OVCAR8 cells at 10 uM after 48 hrs by coulter counter analysis; conditions: OVCAR-8, 48 h, read-out: GI; summary of the method: as §2
OVCAR-5 = assay: Growth inhibition of human OVCAR5 cells at 10 uM after 48 hrs by coulter counter analysis; conditions: OVCAR-5, 48 h, read-out: GI; summary of the method: as §2
SN12C = assay: Growth inhibition of human SN12C cells at 10 uM after 48 hrs by coulter counter analysis; conditions: read-out: GI; summary of the method: as §2
DU-145 = assay: Growth inhibition of human DU145 cells at 10 uM after 48 hrs by coulter counter analysis; conditions: DU-145, 48 h, read-out: GI; summary of the method: as §2
MCF7 = assay: Growth inhibition of human MCF7 cells at 10 uM after 48 hrs by coulter counter analysis; conditions: MCF7, 48 h, read-out: GI; summary of the method: as §2

Row | SMILES | inhibition of growth at 10 µM (T47D) [%] | inhibition of growth at 10 µM (NCI-H522) [%] | inhibition of growth at 10 µM (LOX IMVI) [%] | inhibition of growth at 10 µM (NCI-H322M) [%] | inhibition of growth at 10 µM (UACC-62) [%] | inhibition of growth at 10 µM (CCRF-CEM) [%] | inhibition of growth at 10 µM (SK-MEL-5) [%] | inhibition of growth at 10 µM (SNB-75) [%] | inhibition of growth at 10 µM (SNB-19) [%] | inhibition of growth at 10 µM [1] [%] | inhibition of growth at 10 µM (A549) [%] | inhibition of growth at 10 µM (K562) [%] | inhibition of growth at 10 µM (SK-MEL-2) [%] | inhibition of growth at 10 µM (HT-29) [%] | inhibition of growth at 10 µM [2] [%] | inhibition of growth at 10 µM (M14) [%] | inhibition of growth at 10 µM (SF-268) [%] | inhibition of growth at 10 µM (HOP-62) [%] | inhibition of growth at 10 µM (A498) [%] | inhibition of growth at 10 µM (SF-295) [%] | further results
1 | Cc1cnc(NC(=O)CN2CCN(C)CC2)s1 | < 10 | < 10 | < 10 | < 10 | < 10 | 75.5 | < 10 | < 10 | < 10 | < 10 | < 10 | < 10 | < 10 | < 10 | < 10 | < 10 | < 10 | < 10 | < 10 | < 10 | inhibition of growth at 10 µM (IGROV-1): < 10%; inhibition of growth at 10 µM (NCI-H23): < 10%; inhibition of growth at 10 µM (786-0): < 10%; inhibition of growth at 10 µM (OVCAR-3): < 10%; inhibition of growth at 10 µM (HOP-92): < 10%; inhibition of growth at 10 µM (MOLT-4): < 10%; inhibition of growth at 10 µM (ACHN): < 10%; inhibition of growth at 10 µM (HCC 2998): < 10%; inhibition of growth at 10 µM (Malme-3M): < 10%; inhibition of growth at 10 µM (MDA-MB-435): < 10%; inhibition of growth at 10 µM (SW-620): < 10%; inhibition of growth at 10 µM (EKVX): < 10%; inhibition of growth at 10 µM (OVCAR-8): < 10%; inhibition of growth at 10 µM (OVCAR-5): < 10%; inhibition of growth at 10 µM (SN12C): < 10%; inhibition of growth at 10 µM (DU-145): < 10%; inhibition of growth at 10 µM (MCF7): < 10%
2 | Cc1cnc(NC(=O)CN2CCN(c3ccccc3)CC2)s1 | < 10 | < 10 | < 10 | < 10 | < 10 | 69.3 | < 10 | < 10 | < 10 | < 10 | < 10 | < 10 | < 10 | < 10 | < 10 | < 10 | < 10 | < 10 | < 10 | < 10 | inhibition of growth at 10 µM (IGROV-1): < 10%; inhibition of growth at 10 µM (NCI-H23): < 10%; inhibition of growth at 10 µM (786-0): < 10%; inhibition of growth at 10 µM (OVCAR-3): < 10%; inhibition of growth at 10 µM (HOP-92): < 10%; inhibition of growth at 10 µM (MOLT-4): < 10%; inhibition of growth at 10 µM (ACHN): < 10%; inhibition of growth at 10 µM (HCC 2998): < 10%; inhibition of growth at 10 µM (Malme-3M): < 10%; inhibition of growth at 10 µM (MDA-MB-435): < 10%; inhibition of growth at 10 µM (SW-620): < 10%; inhibition of growth at 10 µM (EKVX): 12.1%; inhibition of growth at 10 µM (OVCAR-8): < 10%; inhibition of growth at 10 µM (OVCAR-5): < 10%; inhibition of growth at 10 µM (SN12C): < 10%; inhibition of growth at 10 µM (DU-145): < 10%; inhibition of growth at 10 µM (MCF7): < 10%

Source: ChEMBL document CHEMBL2040727, “Substituted thiazoles VI. Synthesis and antitumor activity of new 2-acetamido- and 2 or 3-propanamido-thiazole analogs” (2012)
